≈ marks a conversion by molar mass, not a printed value.
What was measured:
[1] = tested on: PC-3; assay: Cytotoxicity against human PC3 cells; format: cell-based
[2] = tested on: Staphylococcus aureus; assay: Antimicrobial activity against methicillin-resistant Staphylococcus aureus 134/94 after 24 hrs by Kirby-Bauer agar diffusion assay; format: functional
In short: (§1)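 Overnight LB cultures (18–24 h) adjusted to a 0.5 McFarland standard (1.5×10^6 CFU/mL in 0.9% saline), then 0.1 mL mixed into 34 mL molten MHII agar at 47–50 °C (~5×10^3 CFU/mL). 50 µL of 2.0 mM compound in 10:1 MeOH:DMSO placed in 9 mm wells. Incubated at 37 °C for 24 h; inhibition zone diameter (mm) measured by caliper.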

[3] = tested on: Enterococcus faecalis; assay: Antimicrobial activity against vancomycin-resistant Enterococcus faecalis 1528 after 24 hrs by Kirby-Bauer agar diffusion assay; format: functional; in short: as §1
[4] = tested on: Escherichia coli; assay: Antimicrobial activity against Escherichia coli DC2 after 24 hrs by Kirby-Bauer agar diffusion assay; format: functional
In short: (§2)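 Modified Kirby-Bauer well diffusion. Overnight LB cultures (18–24 h) were standardized in 0.9% saline to 0.5 McFarland and mixed into melted MHII agar at 47–50 °C, giving ~5×10³ CFU/mL. 9 mm wells received 50 µL of 2.0 mM compound in 10:1 MeOH:DMSO. Plates were incubated 24 h at 37 °C, then growth-inhibition zone diameter was measured (mm) by caliper.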

[5] = tested on: Pseudomonas aeruginosa; assay: Antimicrobial activity against Pseudomonas aeruginosa 799/61 after 24 hrs by Kirby-Bauer agar diffusion assay; format: functional; in short: as §2
[6] = tested on: Mycolicibacterium vaccae; assay: Antimicrobial activity against Mycobacterium vaccae IMET 10670 after 24 hrs by Kirby-Bauer agar diffusion assay; format: functional; in short: as §2
[7] = tested on: HeLa; assay: Cytotoxicity against human HeLa cells; format: cell-based
[8] = tested on: Micrococcus luteus; assay: Antimicrobial activity against Micrococcus luteus ATCC 10240 assessed after 18 hrs by broth microdilution method; format: functional; conditions: ATCC 10240, 18 h
In short: (§3)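 CLSI broth microdilution in cation-adjusted MHII broth. 20 mM DMSO stocks were diluted to 512 µM, then serially 2-fold, giving final 128–0.0625 µM with 5×10⁵ CFU/mL inoculum. Incubated 18 h at 37 °C. MIC90 was the lowest concentration giving 90% inhibition by visual turbidity versus DMSO wells. Run in triplicate.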

[9] = tested on: Bacillus subtilis; assay: Antimicrobial activity against Bacillus subtilis ATCC 6633 after 24 hrs by Kirby-Bauer agar diffusion assay; format: functional; in short: as §2
[10] = tested on: Enterococcus faecalis; assay: Antimicrobial activity against Enterococcus faecalis ATCC 49532 after 24 hrs by Kirby-Bauer agar diffusion assay; format: functional; in short: as §2
[11] = tested on: Staphylococcus aureus; assay: Antimicrobial activity against Staphylococcus aureus SG511 after 24 hrs by Kirby-Bauer agar diffusion assay; format: functional; in short: as §2
[12] = tested on: Micrococcus luteus; assay: Antimicrobial activity against Micrococcus luteus ATCC 10240 after 24 hrs by Kirby-Bauer agar diffusion assay; format: functional; in short: as §2
[13] = tested on: MCF7; assay: Cytotoxicity against human MCF7 cells; format: cell-based
[14] = tested on: Sporobolomyces salmonicolor; assay: Antimicrobial activity against Sporidiobolus salmonicolor 549 after 24 hrs by Kirby-Bauer agar diffusion assay; format: functional; in short: as §2
[15] = tested on: Enterococcus faecalis; assay: Antimicrobial activity against Enterococcus faecalis ATCC 49532 assessed after 18 hrs by broth microdilution method; format: functional; conditions: ATCC 49532, 18 h; in short: as §3
[16] = tested on: Staphylococcus aureus; assay: Antimicrobial activity against Staphylococcus aureus SG511 assessed after 18 hrs by broth microdilution method; format: functional; conditions: SG511, 18 h; in short: as §3
[17] = tested on: Pseudomonas aeruginosa; assay: Antimicrobial activity against Pseudomonas aeruginosa 799/WT after 24 hrs by Kirby-Bauer agar diffusion assay; format: functional; in short: as §2
[18] = tested on: Escherichia coli; assay: Antimicrobial activity against Escherichia coli DC0 after 24 hrs by Kirby-Bauer agar diffusion assay; format: functional; in short: as §2
[19] = tested on: Sporobolomyces salmonicolor; assay: Antimicrobial activity against Sporidiobolus salmonicolor 549 at 10 ug/ml after 24 hrs by Kirby-Bauer agar diffusion assay; format: functional; conditions: Sporobolomyces salmonicolor, 549, 24 h; read-out: DIZ
In short: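 Control for the yeast: amphotericin B, 10 µg/mL in 10:1 DMSO:MeOH, 50 µL per 9 mm well in inoculated MHII agar (~5×10³ CFU/mL). Incubated at 37 °C for 24 h; growth-inhibition zone diameter measured in mm.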

[20] = tested on: Bacillus subtilis; assay: microbe, parasite or virus in culture; conditions: ATCC 6633, 24 h, read-out: DIZ
[21] = tested on: Mycolicibacterium vaccae; assay: Antimicrobial activity against Mycobacterium vaccae IMET 10670 at 5 ug/ml after 24 hrs by Kirby-Bauer agar diffusion assay; format: functional; conditions: IMET 10670, 24 h, read-out: DIZ
In short: (§4)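 Ciprofloxacin control, 5 µg/mL in water, 50 µL per 9 mm well in MHII agar seeded with ~5×10³ CFU/mL (saline suspension standardized to 0.5 McFarland from an overnight LB culture). Incubated at 37 °C for 24 h; inhibition zone diameter read in mm.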

[22] = tested on: Micrococcus luteus; assay: Antimicrobial activity against Micrococcus luteus ATCC 10240 at 5 ug/ml after 24 hrs by Kirby-Bauer agar diffusion assay; format: functional; conditions: ATCC 10240, 24 h, read-out: DIZ; in short: as §4
[23] = tested on: Pseudomonas aeruginosa; assay: microbe, parasite or virus in culture; conditions: 799/WT, 24 h, read-out: DIZ
[24] = tested on: Staphylococcus aureus; assay: microbe, parasite or virus in culture; conditions: 134/94, 24 h, read-out: DIZ
[25] = tested on: Enterococcus faecalis; assay: microbe, parasite or virus in culture; conditions: Enterococcus faecalis, 1528, 24 h, read-out: DIZ
[26] = tested on: Pseudomonas aeruginosa; assay: microbe, parasite or virus in culture; conditions: 799/61, 24 h, read-out: DIZ
[27] = tested on: Staphylococcus aureus; assay: Antimicrobial activity against Staphylococcus aureus SG511 at 5 ug/ml after 24 hrs by Kirby-Bauer agar diffusion assay; conditions: SG511, 24 h, read-out: DIZ
[28] = tested on: Enterococcus faecalis; assay: microbe, parasite or virus in culture; conditions: ATCC 49532, 24 h, read-out: DIZ
[29] = tested on: Escherichia coli; assay: Antimicrobial activity against Escherichia coli DC0 at 5 ug/ml after 24 hrs by Kirby-Bauer agar diffusion assay; conditions: DC0, 24 h, read-out: DIZ
[30] = tested on: Escherichia coli; assay: Antimicrobial activity against Escherichia coli DC2 at 5 ug/ml after 24 hrs by Kirby-Bauer agar diffusion assay; conditions: DC2, 24 h, read-out: DIZ

SMILES	Activity [1]	diameter of the inhibition zone (DIZ) [2]	diameter of the inhibition zone (DIZ) [3]	diameter of the inhibition zone (DIZ) [4]	diameter of the inhibition zone (DIZ) [5]	diameter of the inhibition zone (DIZ) [6]	Activity [7]	MIC90 [8]	diameter of the inhibition zone (DIZ) [9]	diameter of the inhibition zone (DIZ) [10]	diameter of the inhibition zone (DIZ) [11]	diameter of the inhibition zone (DIZ) [12]	Activity [13]	diameter of the inhibition zone (DIZ) [14]	MIC90 [15]	MIC90 [16]	diameter of the inhibition zone (DIZ) [17]	diameter of the inhibition zone (DIZ) [18]	further results
CO[C@@H]1C=C[C@@H](N(O)c2ccc(Br)cn2)CC1 (racemic)	Non-toxic	11 mm	16 mm	<=10 mm	<=10 mm	11 mm	Non-toxic	4 µM (≈ 1.2 µg/mL)	<=10 mm	16 mm	12 mm	34 mm	Non-toxic	<=10 mm	> 128 µM	> 128 µM	<=10 mm	<=10 mm	–
C=C(C)C(C)N(O)c1cccc(C)n1 (racemic)	Non-toxic	11 mm	16 mm	<=10 mm	<=10 mm	16 mm	Non-toxic	4 µM (≈ 0.769 µg/mL)	<=10 mm	15 mm	12 mm	48 mm	Non-toxic	<=10 mm	> 128 µM	> 128 µM	<=10 mm	<=10 mm	–
C=C(C)C(CC/C(C)=C/CO)N(O)c1ccccn1 (racemic)	Non-toxic	16 mm	16 mm	<=10 mm	<=10 mm	16 mm	Non-toxic	8 µM (≈ 2.1 µg/mL)	11 mm	20 mm	19 mm	35 mm	Non-toxic	<=10 mm	> 128 µM	64 µM (≈ 16.8 µg/mL)	<=10 mm	<=10 mm	–
C[C@@H]1[C@H](O)[C@@H](C)/C=C/C=C/C=C/C=C/C=C/C=C/C=C/[C@H](O[C@@H]2O[C@H](C)[C@@H](O)[C@H](N)[C@@H]2O)C[C@@H]2O[C@](O)(C[C@@H](O)C[C@@H](O)[C@H](O)CC[C@@H](O)C[C@@H](O)CC(=O)O[C@H]1C)C[C@H](O)[C@H]2C(=O)O [AMPHOTERICIN B]	–	–	–	–	–	–	–	–	–	–	–	–	–	–	–	–	–	–	zone of inhibition at 10 µg/mL [19]: 16 mm
O=C(O)c1cn(C2CC2)c2cc(N3CCNCC3)c(F)cc2c1=O [CIPROFLOXACIN]	–	–	–	–	–	–	–	–	–	–	–	–	–	–	2 µM (≈ 0.663 µg/mL)	0.5 µM (≈ 0.166 µg/mL)	–	–	zone of inhibition at 5 µg/mL [20]: ≥ 21 mm; zone of inhibition at 5 µg/mL [21]: ≥ 21 mm; zone of inhibition at 5 µg/mL [22]: ≤ 10 mm; zone of inhibition at 5 µg/mL [23]: ≥ 21 mm; zone of inhibition at 5 µg/mL [24]: 11 mm; zone of inhibition at 5 µg/mL [25]: 16 mm; zone of inhibition at 5 µg/mL [26]: ≥ 21 mm; zone of inhibition at 5 µg/mL [27]: ≥ 21 mm; zone of inhibition at 5 µg/mL [28]: 16 mm; zone of inhibition at 5 µg/mL [29]: ≥ 21 mm; zone of inhibition at 5 µg/mL [30]: ≥ 21 mm
